Reference: ChEMBL document CHEMBL1154766, “Synthesis and biological evaluation of new podophyllic aldehyde derivatives with cytotoxic and apoptosis-inducing activities” (2010)

How the values were obtained:
Type in all cases: functional
A549 = test: Cytotoxicity against human A549 cells after 72 hrs by SRB assay; conditions: A549, 72 h
Summary of the method: (§1)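 SRB growth assay: 5 × 10³ cells/well in RPMI, attached 18 h drug-free, then compound added in DMSO/H₂O 3:7 for 72 h. Fixed with cold 50% TCA 60 min at 4 °C, stained 0.4% SRB in 1% acetic acid 10 min, bound dye solubilized in Tris, OD 490 nm. GI50 from 100[(T−T0)/(C−T0)] = 50; mean of triplicates.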

HT-29 = test: Cytotoxicity against human HT-29 cells after 72 hrs by SRB assay; conditions: HT-29, 72 h; summary of the method: as §1
MDA-MB-231 = test: Cytotoxicity against human MDA-MB-231 cells after 72 hrs by SRB assay; conditions: MDA-MB-231, 72 h; summary of the method: as §1

SMILES	GI50 (A549) [nM]	GI50 (HT-29) [nM]	GI50 (MDA-MB-231) [nM]
COc1ccc(NCC2=Cc3cc4c(cc3[C@@H](c3cc(OC)c(OC)c(OC)c3)[C@@H]2C(=O)N2CCCC2)OCO4)cc1	15000	15000	> 17000
COc1cc([C@@H]2c3cc4c(cc3[C@H](O)[C@@H](CO)[C@H]2C(=O)N2CCCC2)OCO4)cc(OC)c1OC [PICROPODOPHYLLIC ACID PYRROLIDINYL AMIDE]	6800	7800	7800
CCNC(=O)[C@H]1[C@H](c2cc(OC)c(OC)c(OC)c2)c2cc3c(cc2[C@H](O)[C@H]1CO)OCO3	9800	10000	10000
CCC/N=C/C1=Cc2cc3c(cc2[C@@H](c2cc(OC)c(OC)c(OC)c2)[C@@H]1C(=O)OCc1cc(OC)c(OC)c(OC)c1)OCO3	5.2	4.3	130
COC(=O)[C@@H]1C(/C=N/c2ccc(OC)cc2)=Cc2cc3c(cc2[C@H]1c1cc(OC)c(OC)c(OC)c1)OCO3	94	9.4	
CCCNCC1=Cc2cc3c(cc2[C@@H](c2cc(OC)c(OC)c(OC)c2)[C@@H]1C(=O)OCC)OCO3	230	270	370
CCCNCC1=Cc2cc3c(cc2[C@@H](c2cc(OC)c(OC)c(OC)c2)[C@@H]1C(=O)OC)OCO3	1500	1000	5500
C=CCOC(=O)[C@H]1[C@H](c2cc(OC)c(OC)c(OC)c2)c2cc3c(cc2[C@H](O)[C@H]1CO)OCO3 [ALLYL PICROPODOPHYLLATE]	120	80	110
COc1cc([C@@H]2c3cc4c(cc3C=C(C=O)[C@H]2C(=O)N2CCCC2)OCO4)cc(OC)c1OC	6600	7300	8200
CCCCCCCOC(=O)[C@H]1[C@H](c2cc(OC)c(OC)c(OC)c2)c2cc3c(cc2[C@H](O)[C@H]1CO)OCO3 [HEPTYL PICROPODOPHYLLATE]	190	160	180
CCOC(=O)[C@H]1[C@H](c2cc(OC)c(OC)c(OC)c2)c2cc3c(cc2[C@H](O)[C@H]1CO)OCO3 [ETHYL PICROPODOPHYLLATE]	70	90	90
COC(=O)[C@@H]1C(CNc2ccc(OC)cc2)=Cc2cc3c(cc2[C@H]1c1cc(OC)c(OC)c(OC)c1)OCO3	1000	700	2400
COC(=O)[C@@H]1C(CNc2ccc(C)cc2)=Cc2cc3c(cc2[C@H]1c1cc(OC)c(OC)c(OC)c1)OCO3	900	800	1500
COc1cc([C@@H]2c3cc4c(cc3[C@H](O)[C@@H](CO)[C@H]2C(=O)OCCCBr)OCO4)cc(OC)c1OC	> 17000	22	34
CCC/N=C/C1=Cc2cc3c(cc2[C@@H](c2cc(OC)c(OC)c(OC)c2)[C@@H]1C(=O)OCC)OCO3	230	390	1200
